# Measured values as given in PMC5379986 (The Journal of Experimental Medicine, 2017).
# What was measured:
# [1] = tested on: CR3^kd cells; test: Cell-based Aβ degradation assay with LA-1 treatment in CR3 knockdown cells; details: CR3 knockdown BV2 cells; Fig. 4 B
# Procedure, shortened: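 CR3kd BV2 cells carried a stable CD11b-targeting shRNA lentivirus; controls carried empty vector. Lines were selected with 5 µg/ml puromycin and sorted for CD11b <80% of control. Cells were seeded at 250,000/well and attached overnight. Test compound or vehicle in serum-free DMEM was added 30 min before 1 µg/ml Aβ1-42. Timed samples went into 2× protease inhibitor. Total Aβ was measured by electrochemiluminescent ELISA (21D12 capture, 3D6 detection, Aβ1-40 standards).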
# [2] = tested on: APP-overexpressing Chinese hamster ovary cells; test: APP expression and processing after LA-1 treatment; assay type: cell-based; details: APP-overexpressing CHO cells, lysates and supernatants after 6 h; Fig. S2 A–F
# Procedure, shortened: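 Cells were APP-overexpressing CHO cells exposed to test compound in serum-free culture medium. Lysates and supernatants were harvested after 6 h.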
# [3] = Mass spectrometric analysis of LA-1 in brain and plasma; assay type: in vivo, mouse; details: concluded from brain levels after single i.p. dose, perfused brains
# Procedure, shortened: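 Male C57BL/6 mice received 500 µl of 50 µM test compound i.p., three mice per time point, sampled from 5 min to 8 h. EDTA plasma and PBS-perfused hemibrains were collected; brain was homogenised in water. Extracts diluted in methanol/acetonitrile were analysed by C18 LC-MS/MS (isocratic 85% acetonitrile, MRM m/z 420.103→375.800 and 420.103→230.000). Levels were interpolated from spiked-matrix standard curves by cubic regression.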
# [4] = tested on: acutely isolated microglia and PBMCs; assay type: in vivo, mouse; details: after 10 d of LA-1 injections; n = 5 mice per group; Fig. S2 I, J
# Procedure, shortened: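 Mice received 500 µl of 50 µM test compound or DMSO vehicle in PBS i.p. daily for 10 d. Microglia were isolated from perfused, enzymatically dissociated brains with CD45 microbeads, and PBMCs by Ficoll. Cells were kept on ice, washed and Fc-blocked 15 min. They were then stained 30 min with labelled antibodies against CD162, CD62L, CD18, CD54, CD14, CD49d, CD11a and CD11b.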
# [5] = tested on: primary microglia; test: qPCR analysis of mRNA from primary microglia of LA-1-treated mice; assay type: in vivo, mouse; details: microglia from LA-1-treated mice, qPCR normalized to GAPDH, n = 5
# Procedure, shortened: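 Mice received test compound i.p. daily for 10 d (500 µl of 50 µM; DMSO/PBS vehicle). Microglia were isolated from perfused, dissociated brains with CD45 microbeads and frozen immediately for RNA. cDNA diluted 1:20 was amplified with SYBR Green. Expression was calculated by ΔΔCt relative to GAPDH.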
# [6] = tested on: ISF Aβ; assay type: in vivo, mouse; details: 4-h LA-1 infusion and 12-h washout; n = 2 mice; Fig. 5 D, E
# Procedure, shortened: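 A 38-kD cutoff microdialysis probe was placed in the left hippocampus (bregma −3.1, midline −2.5, 3.2 mm below dura, 12°). It was perfused at 1 µl/min with 0.15% BSA artificial CSF, pH 7.35. After 8 h baseline, test compound was reverse-dialysed at 100 µM. Fractions were collected every 60–90 min, and Aβ40 was measured by sandwich ELISA (mHJ2 capture, mHJ5.1 detection). Male mice were used.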
smiles,measurement,setting,value
"O=C(O)c1ccc(-c2ccc(/C=C3\SC(=S)N(Cc4ccccc4)C3=O)o2)cc1 [LA-1, Leukadherin 1]",LA-1 effect on Aβ degradation in CR3^kd cells,[1],absent
same,APP expression and processing,[2],did not change
same,BBB penetration,[3],demonstrating BBB penetration
same,Vascular adhesion markers on acutely isolated microglia and PBMCs,[4],no changes
same,tPA mRNA in microglia,[5]; Fig. 4 E,significant increase
same,MMP2 or MMP9 mRNA levels in microglia,[5]; Fig. 4 F,did not observe differences
same,Reversibility of ISF Aβ reduction after exchanging drug for perfusion buffer,[6],reversible
